Test results published in ChEMBL document CHEMBL1136332, “Structure-activity relationship of triaryl propionic acid analogues on the human EP3 prostanoid receptor” (Bioorg Med Chem Lett, 2003).

Columns and labels:
[1] = biological target: Prostaglandin E2 receptor EP2 subtype (Homo sapiens, UniProt P43116); assay: Affinity at human Prostanoid EP2 receptor in the human embryonic kidney (HEK) 293 cell line.; assay type: cell-based, HEK293
[2] = biological target: T1, Prostaglandin E2 receptor EP3 subtype (Homo sapiens, UniProt P43115); assay: Affinity at human Prostanoid EP3 receptor in the human embryonic kidney (HEK) 293 cell line.; assay type: cell-based, HEK293
T1 sequence (P43115 whole entry): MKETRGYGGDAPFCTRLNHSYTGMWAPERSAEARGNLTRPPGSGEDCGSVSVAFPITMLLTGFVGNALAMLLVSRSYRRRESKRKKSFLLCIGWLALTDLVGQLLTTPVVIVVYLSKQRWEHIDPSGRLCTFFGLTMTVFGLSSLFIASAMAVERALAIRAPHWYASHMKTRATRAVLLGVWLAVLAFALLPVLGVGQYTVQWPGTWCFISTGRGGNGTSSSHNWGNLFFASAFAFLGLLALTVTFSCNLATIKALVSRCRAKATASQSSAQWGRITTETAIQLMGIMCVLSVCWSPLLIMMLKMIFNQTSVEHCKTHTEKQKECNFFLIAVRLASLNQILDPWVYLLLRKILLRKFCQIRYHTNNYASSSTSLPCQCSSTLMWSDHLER

[3] = biological target: T2, Prostaglandin E2 receptor EP1 subtype (Homo sapiens, UniProt P34995); assay: Affinity at human Prostanoid EP1 receptor in the human embryonic kidney (HEK) 293 cell line.; assay type: cell-based, HEK293
T2 sequence (P34995 whole entry): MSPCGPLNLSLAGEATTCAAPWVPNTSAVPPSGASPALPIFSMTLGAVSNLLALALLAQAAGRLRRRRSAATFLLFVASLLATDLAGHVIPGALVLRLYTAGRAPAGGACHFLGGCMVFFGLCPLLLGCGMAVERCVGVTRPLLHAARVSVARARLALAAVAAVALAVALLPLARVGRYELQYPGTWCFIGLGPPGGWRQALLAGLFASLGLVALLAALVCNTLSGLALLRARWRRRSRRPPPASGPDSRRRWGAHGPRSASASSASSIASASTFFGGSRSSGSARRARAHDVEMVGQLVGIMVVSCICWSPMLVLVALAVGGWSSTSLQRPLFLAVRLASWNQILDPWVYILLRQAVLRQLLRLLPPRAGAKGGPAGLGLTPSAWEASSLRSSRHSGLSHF

[4] = biological target: Prostaglandin E2 receptor EP4 subtype (Homo sapiens, UniProt P35408); assay: Affinity at human Prostanoid EP4 receptor in the human embryonic kidney (HEK) 293 cell line.; assay type: cell-based, HEK293
Prostaglandin E2 receptor EP4 subtype, sequence (P35408 whole entry): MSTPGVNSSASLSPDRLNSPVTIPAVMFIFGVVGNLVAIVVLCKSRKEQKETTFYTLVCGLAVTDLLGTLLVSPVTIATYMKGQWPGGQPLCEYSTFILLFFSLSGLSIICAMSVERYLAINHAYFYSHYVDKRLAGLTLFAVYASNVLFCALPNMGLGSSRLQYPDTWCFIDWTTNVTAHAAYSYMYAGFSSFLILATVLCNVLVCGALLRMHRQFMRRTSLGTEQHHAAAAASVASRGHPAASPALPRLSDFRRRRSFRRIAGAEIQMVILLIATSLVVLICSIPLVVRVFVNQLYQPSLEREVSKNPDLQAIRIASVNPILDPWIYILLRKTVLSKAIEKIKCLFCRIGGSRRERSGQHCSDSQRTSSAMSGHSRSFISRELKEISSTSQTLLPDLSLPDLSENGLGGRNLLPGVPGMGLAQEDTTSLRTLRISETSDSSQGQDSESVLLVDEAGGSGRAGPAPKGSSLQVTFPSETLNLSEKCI

[5] = biological target: T3, Prostaglandin E2 receptor EP3 subtype (Homo sapiens) (UniProt P43115); assay: Ability to inhibit the binding of human Prostanoid EP3 receptor to PGE-2 using EP3 functional assay
T3 sequence (whole entry): T1 sequence (P43115 whole entry)
Outline: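 HEL 92.1.7 human erythroleukemia cells, which endogenously express EP3, at 2×10⁵ cells per incubation in HBSS with RO-20174 and forskolin. Antagonist (0–3×10⁻⁶ M, 0.5% DMSO final) preincubated 10 min at 37 °C. Sulprostone (0–3×10⁻⁵ M) was then added as agonist for 10 min at 37 °C. The reaction was stopped by 3 min boiling, and cAMP was read by SPA.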

[6] = biological target: Prostaglandin F2-alpha receptor (Homo sapiens, UniProt P43088); assay: Ability to inhibit the binding of human FP receptor to PGD-2
Prostaglandin F2-alpha receptor, sequence (P43088 whole entry): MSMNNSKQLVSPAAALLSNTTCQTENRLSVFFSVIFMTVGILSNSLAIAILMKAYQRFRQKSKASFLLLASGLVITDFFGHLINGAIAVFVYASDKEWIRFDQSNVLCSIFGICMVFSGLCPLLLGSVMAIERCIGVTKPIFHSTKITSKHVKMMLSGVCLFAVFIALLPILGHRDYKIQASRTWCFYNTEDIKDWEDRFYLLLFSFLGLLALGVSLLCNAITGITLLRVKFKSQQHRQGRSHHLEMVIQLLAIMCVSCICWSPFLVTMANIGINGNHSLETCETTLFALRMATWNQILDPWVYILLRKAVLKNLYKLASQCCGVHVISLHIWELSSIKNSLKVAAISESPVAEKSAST

Prostacyclin receptor = Prostacyclin receptor (Homo sapiens, UniProt P43119); assay: Ability to inhibit the binding of human IP receptor to Prostaglandin I2 receptor
Prostacyclin receptor, sequence (P43119 whole entry): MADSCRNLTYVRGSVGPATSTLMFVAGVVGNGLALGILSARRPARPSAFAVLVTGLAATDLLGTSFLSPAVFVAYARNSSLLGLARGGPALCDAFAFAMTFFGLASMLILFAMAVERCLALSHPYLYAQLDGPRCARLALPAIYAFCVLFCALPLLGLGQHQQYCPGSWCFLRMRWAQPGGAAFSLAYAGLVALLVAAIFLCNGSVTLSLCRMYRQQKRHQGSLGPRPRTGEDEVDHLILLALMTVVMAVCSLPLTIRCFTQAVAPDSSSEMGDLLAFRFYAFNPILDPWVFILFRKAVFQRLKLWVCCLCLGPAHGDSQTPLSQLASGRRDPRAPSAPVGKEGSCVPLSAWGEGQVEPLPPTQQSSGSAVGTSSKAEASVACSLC

Thromboxane A2 receptor = biological target: T4, Thromboxane A2 receptor (Homo sapiens, UniProt P21731); assay: Ability to inhibit the binding of human Thromboxane A2 receptor to TXA2
T4 sequence (P21731 whole entry): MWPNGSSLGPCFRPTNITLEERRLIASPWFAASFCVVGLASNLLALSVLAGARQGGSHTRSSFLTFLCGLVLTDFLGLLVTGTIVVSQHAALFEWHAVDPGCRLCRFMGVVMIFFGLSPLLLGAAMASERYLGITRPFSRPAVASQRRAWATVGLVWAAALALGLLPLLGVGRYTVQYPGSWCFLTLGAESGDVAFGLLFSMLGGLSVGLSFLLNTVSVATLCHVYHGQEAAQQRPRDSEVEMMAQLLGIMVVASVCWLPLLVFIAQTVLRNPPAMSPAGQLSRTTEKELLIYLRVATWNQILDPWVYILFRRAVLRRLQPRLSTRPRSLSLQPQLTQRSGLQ

[7] = biological target: Prostaglandin D2 receptor DP (human) (UniProt Q13258); assay: Ability to inhibit the binding of human DP receptor to PGD-2
Prostaglandin D2 receptor DP (human), sequence (Q13258 whole entry, looked up): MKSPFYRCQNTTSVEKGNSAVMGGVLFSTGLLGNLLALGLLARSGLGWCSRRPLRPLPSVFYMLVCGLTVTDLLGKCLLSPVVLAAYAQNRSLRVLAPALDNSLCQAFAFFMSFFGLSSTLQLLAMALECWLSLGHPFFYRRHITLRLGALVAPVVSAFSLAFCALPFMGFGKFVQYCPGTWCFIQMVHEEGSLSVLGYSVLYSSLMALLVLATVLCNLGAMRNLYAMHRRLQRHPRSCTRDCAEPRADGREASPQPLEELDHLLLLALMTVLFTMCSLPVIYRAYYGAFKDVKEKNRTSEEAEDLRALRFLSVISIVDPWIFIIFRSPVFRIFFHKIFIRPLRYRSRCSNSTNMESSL

Prostaglandin E2 receptor EP2 subtype, sequence (P43116 whole entry): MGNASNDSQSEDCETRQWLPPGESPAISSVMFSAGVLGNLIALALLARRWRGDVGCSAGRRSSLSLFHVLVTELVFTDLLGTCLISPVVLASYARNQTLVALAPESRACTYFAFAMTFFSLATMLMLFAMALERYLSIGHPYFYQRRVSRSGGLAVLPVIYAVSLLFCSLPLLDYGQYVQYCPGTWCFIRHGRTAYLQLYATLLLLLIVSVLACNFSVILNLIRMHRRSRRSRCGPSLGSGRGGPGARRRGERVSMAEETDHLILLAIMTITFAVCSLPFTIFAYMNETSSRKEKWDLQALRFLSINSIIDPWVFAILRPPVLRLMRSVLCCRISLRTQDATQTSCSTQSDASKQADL

SMILES	Ki [1] [nM]	Ki [2] [nM]	Ki [3] [nM]	Ki [4] [nM]	Kb [5] [nM]	Ki [6] [nM]	Ki (Prostacyclin receptor) [nM]	Ki (Thromboxane A2 receptor) [nM]	Ki [7] [nM]
O=C(O)CCc1ccccc1-c1cccc(-c2ccccc2COc2ccccc2)c1	2900	89	9500	1000					
O=C(O)CCc1ccccc1-c1cc(-c2ccccc2OCc2ccccc2)cs1	2900	27	17500	760					
O=C(O)c1ccc(CCCc2ccccc2OCc2ccccc2)cc1	150	2300	230	440					
O=C(CCc1ccccc1-c1cccc(-c2ccccc2OCc2ccccc2)c1)NS(=O)(=O)c1cccs1	1600	16	2600	1700					
O=C(O)CCc1ccccc1-c1ccc(-c2ccccc2OCc2ccccc2)s1	4100	520	27000	1100					
CC(Cc1ccccc1-c1cccc(-c2ccccc2OCc2ccccc2)c1)C(=O)O (configuration not stated)	3600	820	8300	1200					
O=C(O)CCc1ccccc1-c1cccc(-c2ccc(OCc3ccccc3)cc2)c1	> 97000	1500	> 97000	21000					
Cc1cccc(/C=C/Cc2ccccc2/C=C/C(=O)O)c1OCc1ccccc1	8100	7	12000	1900					
O=C(/C=C/c1ccccc1-c1ccc(Cl)c(Cl)c1)NS(=O)(=O)c1cccs1	10000		8100						
O=C(O)CCCc1ccccc1-c1cccc(-c2ccccc2OCc2ccccc2)c1	3500	590	11900	2000					
CC(Cc1ccccc1-c1csc(-c2ccccc2OCc2ccccc2)c1)C(=O)O (configuration not stated)	5500	460	13000	980					
O=C(O)CCc1ccccc1-c1cccc(-c2ccccc2OCc2c(Cl)cccc2Cl)c1	4600	21	1100	1100					
O=C(O)CNc1ccccc1-c1csc(-c2ccccc2OCc2ccccc2)c1	2500	52	85000	460					
O=C(O)/C=C/c1ccccc1-c1cccc(-c2ccccc2OCc2ccccc2)c1	830	84	72000	1700					
O=C(O)/C=C/c1ccccc1-c1ccc(Cl)c(Cl)c1	7500	1600	10000	> 10000					
O=C(O)CCc1ccccc1-c1cccc(-c2ccccc2OCc2ccccc2)c1	3700	55	8300	1800					
O=C(O)Cc1ccccc1-c1cccc(-c2ccccc2OCc2ccccc2)c1	3600	1700	9300	1100					
O=C(O)CCc1ccccc1-c1cccc(-c2ccccc2)c1	8100	750	34000	6000					
CC(CC(=O)O)c1ccccc1-c1csc(-c2ccccc2OCc2ccccc2)c1 (configuration not stated)	4600	35	35000	1100					
O=C(O)CCc1ccccc1-c1csc(-c2ccccc2OCc2ccccc2)c1	2500	23	17800	650					
O=C(O)C1CC1c1ccccc1-c1csc(-c2ccccc2OCc2ccccc2)c1 (configuration not stated)	2300	3	48000	300	5.8	22000	710	400	120
